Experimental data gathered from unrelated publications.
Protocols differ between the studies behind these lines.
Medium: plasma

| SMILES | system | conditions | endpoint | result |
| --- | --- | --- | --- | --- |
| CN(C(=O)c1ccn2ncc(-c3ccc(C(N)=O)cc3)c2c1)c1ccc(C#N)cn1 | female C57BL/6 mouse | intravenous, 1 mg/kg | AUC | 2.68 µM·h |
| CCOc1ccc(N(C)S(=O)(=O)c2cc(Cl)sc2C(=O)Nc2cc(Cl)cc(C(=O)O)c2)cc1OC | male C57BL/6 mouse | intraperitoneal, 10 mg/kg | AUC(0-t) | 5810 ng·h/mL |
| Cc1c(C(=O)O)ccc2c3n(nc12)[C@@H]1[C@H](C3)N(CC2CC2)[C@@]2(C(=O)Nc3cc(Cl)ccc32)[C@H]1c1cccc(Cl)c1F | female mouse | oral, 5 mg/kg | AUC(0-inf) | 125 µM·h |
| CCOC(=O)CN(C(=O)c1ccn2ncc(-c3ccc(C(=O)NC)cc3)c2c1)c1ccc(Cl)cc1 | female C57BL/6 mouse | oral, 10 mg/kg | AUC | 1.18 µM·h |
| Cc1cc2sc(N)nc2c2cccnc12 | female BALB/c mouse | intraperitoneal, 30 mg/kg, single dose | AUC(0-inf) | 45600 ng·h/mL |
| C=CS(=O)(=O)c1ccc(Nc2nc(OCC3CCCCC3)c3nc[nH]c3n2)cc1 | male BALB/c mouse | intravenous, 20 mg/kg, single dose | AUC(0-t) | 124 ng·h/mL |
| Nc1ncn([C@H]2C[C@H](O)[C@@H](CO)O2)c(=O)n1 | female C57BL/6 mouse | oral, 0.4 mg/kg | AUC(0-inf) | 71 ng·h/mL |
| CC(=O)O[C@@]12CO[C@@H]1C[C@H](O)[C@@]1(C)C(=O)[C@H](O)C3=C(C)[C@@H](OC(=O)[C@H](O)[C@@H](NC(=O)OC(C)(C)C)c4ccccc4)C[C@@](O)([C@@H](OC(=O)c4ccccc4)[C@H]21)C3(C)C | male Kunming mouse | oral, 20 mg/kg | AUC(0-t) | 14.7 ng·h/mL |
| CCN1CCN(Cc2ccc(NC(=O)c3ccc(C)c(NC(=O)c4cncc(-c5cccs5)c4)c3)cc2C(F)(F)F)CC1 | mouse | intraperitoneal, 20 mg/kg, single dose | AUC(0-t) | 1990 ng·h/mL |
| CN1CCN(C(=O)[C@H](CCCN[C@@H]2C[C@H]2c2ccc(F)cc2)NC(=O)c2ccc(-n3ccnn3)cc2)CC1 | CD-1 mouse | intravenous, 3 mg/kg | AUC(0-t) | 2.52 µM·h |
| COc1cc2c(NC3CCN(CCCC(=O)NCCCCCCCCCCCC(=O)N[C@H](C(=O)N4C[C@H](O)C[C@H]4C(=O)NCc4ccc(-c5scnc5C)cc4)C(C)(C)C)CC3)nc(N3CCC(F)(F)CC3)nc2cc1OCCCN1CCCC1 | male C57BL/6 mouse | intraperitoneal, 50 mg/kg, single dose | AUC(0-t) | 61 µM·h |
